From ChEMBL document CHEMBL5257027 (Eur J Med Chem, 2016)

Columns and labels:
[1] = tested on: COLO 205; assay: Antiproliferative activity against human COLO 205 cells assessed as inhibition of cell growth at 10 uM; format: functional
How it was run: (§1)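 NCI 58-cell-line screen covering leukemia, NSCLC, colon, CNS, melanoma, ovarian, renal, prostate and breast lines. Compounds given once at […] (micromolar per the line). Percent inhibition taken as 100 minus growth percent. Panel line reports the mean over all 58 lines.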

[2] = tested on: HCT-15; assay: Cytotoxicity against human HCT-15 cells; format: functional; conditions: read-out: LC50 (the source's name)
How it was run: (§2)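 Run in the US NCI 58-cell-line screen covering nine cancer types (leukemia, NSCLC, colon, CNS, melanoma, ovarian, renal, prostate, breast). Five-dose mode gave GI50, TGI and LC50 values for each cell line. In the single-dose pre-screen, % inhibition was taken as 100 minus growth percentage.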

[3] = tested on: Panel colon (Carcinoma cell lines); assay: Antiproliferative activity against human Panel colon (7 Carcinoma cell lines) assessed as reduction in mean cell growth; format: functional
How it was run: (§3)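 NCI five-dose testing across the 58-line panel gives GI50, TGI and LC50 for each line. Subpanel lines report mean GI50 for each of the nine cancer types.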

[4] = target: Serine/threonine-protein kinase B-raf (Homo sapiens) (UniProt P15056); assay: Inhibition of B-RAF (unknown origin) at 10 uM using […] as substrate incubated for 40 mins in presence of [gamma33P]ATP by scintillation counting based hotspot kinase assay relative to control
Chain of Serine/threonine-protein kinase B-raf (Homo sapiens) (P15056 whole entry): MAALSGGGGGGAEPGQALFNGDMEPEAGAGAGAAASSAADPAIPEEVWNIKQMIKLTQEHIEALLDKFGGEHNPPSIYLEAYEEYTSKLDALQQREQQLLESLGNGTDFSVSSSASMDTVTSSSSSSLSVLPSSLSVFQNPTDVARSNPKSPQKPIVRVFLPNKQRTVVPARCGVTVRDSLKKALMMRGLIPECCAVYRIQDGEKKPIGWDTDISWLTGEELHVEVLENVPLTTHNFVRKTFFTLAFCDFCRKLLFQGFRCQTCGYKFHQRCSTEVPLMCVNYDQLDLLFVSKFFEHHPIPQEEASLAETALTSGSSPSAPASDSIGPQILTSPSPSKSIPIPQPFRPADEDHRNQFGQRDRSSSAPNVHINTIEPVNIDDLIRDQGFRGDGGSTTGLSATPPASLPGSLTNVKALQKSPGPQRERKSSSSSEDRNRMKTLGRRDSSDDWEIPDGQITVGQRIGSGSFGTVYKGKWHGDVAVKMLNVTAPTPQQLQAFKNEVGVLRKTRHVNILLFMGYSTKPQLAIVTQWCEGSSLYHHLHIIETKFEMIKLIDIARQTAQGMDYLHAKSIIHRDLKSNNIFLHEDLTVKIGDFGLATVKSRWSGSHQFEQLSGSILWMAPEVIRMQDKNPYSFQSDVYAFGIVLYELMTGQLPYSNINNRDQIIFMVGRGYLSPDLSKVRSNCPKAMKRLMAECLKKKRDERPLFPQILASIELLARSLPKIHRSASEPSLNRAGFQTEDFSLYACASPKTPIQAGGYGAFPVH

[5] = tested on: HCT-15; assay: Antiproliferative activity against human HCT-15 cells assessed as reduction in cell growth; format: functional; how it was run: as §3
[6] = tested on: HOP-92; assay: Antiproliferative activity against human HOP-92 cells assessed as total growth inhibition; format: functional; how it was run: as §3
[7] = tested on: LOX IMVI; assay: Antiproliferative activity against human LOX IMVI cells assessed as inhibition of cell growth at 10 uM; format: functional; how it was run: as §1
[8] = tested on: SNB-75; assay: Antiproliferative activity against human SNB-75 cells assessed as reduction in cell growth; format: functional; how it was run: as §3
[9] = tested on: Panel breast (Carcinoma cell lines); assay: Antiproliferative activity against human Panel breast (6 Carcinoma cell lines) assessed as reduction in mean cell growth; format: functional; how it was run: as §3
[10] = tested on: RXF 393; assay: Cytotoxicity against human RXF 393 cells; format: functional; how it was run: as §2
[11] = tested on: NCI/ADR-RES; assay: Cytotoxicity against human NCI/ADR-RES cells; format: functional; how it was run: as §2
[12] = target: Epidermal growth factor receptor (Homo sapiens) (UniProt P00533); assay: Inhibition of EGFR (unknown origin) at 10 uM using […] as substrate incubated for 40 mins in presence of [gamma33P]ATP by scintillation counting based hotspot kinase assay relative to control
Chain of Epidermal growth factor receptor (Homo sapiens) (P00533 whole entry): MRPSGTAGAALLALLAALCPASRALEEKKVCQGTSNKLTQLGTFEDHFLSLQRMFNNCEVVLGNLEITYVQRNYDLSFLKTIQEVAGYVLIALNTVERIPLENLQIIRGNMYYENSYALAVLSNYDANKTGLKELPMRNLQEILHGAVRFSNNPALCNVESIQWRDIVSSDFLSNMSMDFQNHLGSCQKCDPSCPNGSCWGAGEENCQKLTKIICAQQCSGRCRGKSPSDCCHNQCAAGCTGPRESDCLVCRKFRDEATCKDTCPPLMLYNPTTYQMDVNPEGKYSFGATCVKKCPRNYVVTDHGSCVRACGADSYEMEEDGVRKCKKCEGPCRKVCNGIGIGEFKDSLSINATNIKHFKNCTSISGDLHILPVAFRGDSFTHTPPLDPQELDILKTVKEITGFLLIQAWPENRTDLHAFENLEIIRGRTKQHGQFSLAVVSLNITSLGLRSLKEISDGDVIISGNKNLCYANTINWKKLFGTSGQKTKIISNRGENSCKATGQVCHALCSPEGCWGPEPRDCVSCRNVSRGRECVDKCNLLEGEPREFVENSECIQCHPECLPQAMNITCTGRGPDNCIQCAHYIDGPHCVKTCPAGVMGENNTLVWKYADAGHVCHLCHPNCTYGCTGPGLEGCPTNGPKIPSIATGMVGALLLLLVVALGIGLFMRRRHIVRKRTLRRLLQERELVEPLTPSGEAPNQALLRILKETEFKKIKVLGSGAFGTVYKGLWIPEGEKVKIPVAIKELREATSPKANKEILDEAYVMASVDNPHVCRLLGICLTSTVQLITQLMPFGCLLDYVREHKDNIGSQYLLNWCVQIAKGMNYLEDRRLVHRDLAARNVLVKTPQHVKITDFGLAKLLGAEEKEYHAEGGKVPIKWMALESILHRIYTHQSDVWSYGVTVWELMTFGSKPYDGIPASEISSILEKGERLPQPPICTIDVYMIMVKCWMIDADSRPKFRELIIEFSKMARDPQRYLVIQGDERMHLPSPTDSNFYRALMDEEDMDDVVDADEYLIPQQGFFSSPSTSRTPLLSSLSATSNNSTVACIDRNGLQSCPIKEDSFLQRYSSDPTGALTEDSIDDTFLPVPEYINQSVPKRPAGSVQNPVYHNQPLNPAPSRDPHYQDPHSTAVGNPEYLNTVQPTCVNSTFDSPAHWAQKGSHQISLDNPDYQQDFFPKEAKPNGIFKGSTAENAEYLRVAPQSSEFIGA

[13] = tested on: Serine/threonine-protein kinase B-raf (Homo sapiens), P15056 [V600E]; assay: Inhibition of B-RAF V600E mutant (unknown origin) at 10 uM using […] as substrate incubated for 40 mins in presence of [gamma33P]ATP by scintillation counting based hotspot kinase assay relative to control
Chain of Serine/threonine-protein kinase B-raf (Homo sapiens), P15056 [V600E] (P15056 whole entry V600E): as the sequence (P15056 whole entry) above, with V600E counted along it

[14] = tested on: RXF 393; assay: Antiproliferative activity against human RXF 393 cells assessed as reduction in cell growth; format: functional; how it was run: as §3
[15] = tested on: SK-MEL-5; assay: Cytotoxicity against human SK-MEL-5 cells; format: functional; how it was run: as §2
[16] = tested on: MDA-MB-468; assay: Antiproliferative activity against human MDA-MB-468 cells assessed as reduction in cell growth; format: functional; how it was run: as §3
[17] = Antiproliferative activity against human Panel non-small cell lung cancer (8 Carcinoma cell lines) assessed as reduction in mean cell growth; format: functional; conditions: Non-small cell lung cancer cell line; how it was run: as §3
[18] = target: T1, RAF proto-oncogene serine/threonine-protein kinase (Homo sapiens, UniProt P04049); assay: Inhibition of RAF1 (unknown origin) using […] as substrate incubated for 40 mins in presence of [gamma33P]ATP by scintillation counting based hotspot kinase assay
T1 sequence (P04049 whole entry): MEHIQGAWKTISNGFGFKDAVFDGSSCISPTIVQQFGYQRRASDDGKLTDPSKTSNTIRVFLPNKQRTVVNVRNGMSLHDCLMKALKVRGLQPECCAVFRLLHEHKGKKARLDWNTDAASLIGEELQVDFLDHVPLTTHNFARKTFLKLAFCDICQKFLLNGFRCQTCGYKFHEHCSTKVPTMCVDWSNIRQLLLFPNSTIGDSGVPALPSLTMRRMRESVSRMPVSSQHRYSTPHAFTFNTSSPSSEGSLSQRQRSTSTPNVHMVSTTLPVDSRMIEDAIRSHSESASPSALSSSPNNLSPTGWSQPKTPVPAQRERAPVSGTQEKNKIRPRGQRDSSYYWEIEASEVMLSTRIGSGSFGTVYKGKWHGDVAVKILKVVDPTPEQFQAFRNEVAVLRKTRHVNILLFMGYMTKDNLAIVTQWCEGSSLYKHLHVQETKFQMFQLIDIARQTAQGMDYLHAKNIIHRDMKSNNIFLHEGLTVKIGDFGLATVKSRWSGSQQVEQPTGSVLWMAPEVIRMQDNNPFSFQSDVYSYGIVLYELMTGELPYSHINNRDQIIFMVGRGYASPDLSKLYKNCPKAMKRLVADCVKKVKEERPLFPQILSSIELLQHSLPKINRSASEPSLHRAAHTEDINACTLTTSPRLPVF
How it was run: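 IC50 from a radiometric assay. Kinase (5–10 mU) is incubated in 25 mM Tris pH 7.5 with 0.02 mM EGTA, 0.66 mg/mL myelin basic protein as substrate, 10 mM magnesium acetate and [γ33P]ATP. Mg-ATP starts the reaction, which runs 40 min at room temperature. It is stopped with 3% phosphoric acid, captured on filtermat, washed and counted by scintillation.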

[19] = tested on: HOP-92; assay: Antiproliferative activity against human HOP-92 cells assessed as reduction in cell growth; format: functional; how it was run: as §3
[20] = tested on: HCT-15; assay: Antiproliferative activity against human HCT-15 cells assessed as total growth inhibition; format: functional; how it was run: as §3
[21] = tested on: Panel melanoma (Carcinoma cell lines); assay: Antiproliferative activity against human Panel melanoma (9 Carcinoma cell lines) assessed as reduction in mean cell growth; format: functional; how it was run: as §3
[22] = target: Serine/threonine-protein kinase B-raf (Homo sapiens, UniProt P15056, V600E); assay: Inhibition of B-RAF V600E mutant (unknown origin) using […] as substrate incubated for 40 mins in presence of [gamma33P]ATP by scintillation counting based hotspot kinase assay
Chain of Serine/threonine-protein kinase B-raf (P15056 2-766 V600E limits assumed): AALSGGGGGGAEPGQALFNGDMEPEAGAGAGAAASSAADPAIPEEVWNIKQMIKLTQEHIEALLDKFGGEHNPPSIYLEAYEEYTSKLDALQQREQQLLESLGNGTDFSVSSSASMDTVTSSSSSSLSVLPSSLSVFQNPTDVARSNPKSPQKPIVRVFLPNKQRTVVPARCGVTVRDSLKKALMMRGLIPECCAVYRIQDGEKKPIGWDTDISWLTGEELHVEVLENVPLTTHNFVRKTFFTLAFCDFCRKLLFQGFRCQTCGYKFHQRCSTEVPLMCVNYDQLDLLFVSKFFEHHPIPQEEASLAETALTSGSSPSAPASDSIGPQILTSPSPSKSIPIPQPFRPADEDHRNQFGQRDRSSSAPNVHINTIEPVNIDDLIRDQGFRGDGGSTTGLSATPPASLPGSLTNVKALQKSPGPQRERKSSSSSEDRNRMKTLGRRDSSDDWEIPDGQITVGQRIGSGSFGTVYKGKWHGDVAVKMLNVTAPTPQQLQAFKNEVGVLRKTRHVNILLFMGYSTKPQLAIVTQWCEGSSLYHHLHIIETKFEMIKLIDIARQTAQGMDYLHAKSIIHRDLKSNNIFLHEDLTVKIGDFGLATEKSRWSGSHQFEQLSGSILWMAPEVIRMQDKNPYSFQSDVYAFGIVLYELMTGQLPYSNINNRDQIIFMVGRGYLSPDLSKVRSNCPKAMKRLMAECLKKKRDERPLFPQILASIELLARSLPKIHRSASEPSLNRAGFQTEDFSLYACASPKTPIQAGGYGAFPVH

[23] = Antiproliferative activity against human Panel NCI-58 (58 Carcinoma cell lines) assessed as reduction in mean cell growth at 10 uM; format: functional; parameters: scale not given: the % may be the effect or the level left; how it was run: as §1
[24] = tested on: COLO 205; assay: Antiproliferative activity against human COLO 205 cells assessed as reduction in cell growth; format: functional; how it was run: as §3
[25] = tested on: Panel renal (Carcinoma cell lines); assay: Antiproliferative activity against human Panel renal (8 Carcinoma cell lines) assessed as reduction in mean cell growth; format: functional; how it was run: as §3
[26] = tested on: L132; assay: Cytotoxicity against human L132 cells assessed as reduction in cell growth at 31.3 to 100 uM relative to control; format: toxicity, cell-based; parameters: scale not given: the % may be the effect or the level left; conditions: l132, 100 µM, dose 31.3-100 µM
[27] = tested on: NCI/ADR-RES; assay: Antiproliferative activity against human NCI/ADR-RES cells assessed as total growth inhibition; format: functional; how it was run: as §3
[28] = tested on: COLO 205; assay: Antiproliferative activity against human COLO 205 cells assessed as total growth inhibition; format: functional; how it was run: as §3
[29] = tested on: Panel CNS (Carcinoma cell lines); assay: Antiproliferative activity against human Panel CNS (6 Carcinoma cell lines) assessed as reduction in mean cell growth; format: functional; how it was run: as §3
[30] = target: Tyrosine-protein kinase ABL1 (Homo sapiens) (UniProt P00519); assay: Inhibition of ABL (unknown origin) at 10 uM using […] as substrate incubated for 40 mins in presence of [gamma33P]ATP by scintillation counting based hotspot kinase assay relative to control
Chain of Tyrosine-protein kinase ABL1 (Homo sapiens) (P00519 whole entry): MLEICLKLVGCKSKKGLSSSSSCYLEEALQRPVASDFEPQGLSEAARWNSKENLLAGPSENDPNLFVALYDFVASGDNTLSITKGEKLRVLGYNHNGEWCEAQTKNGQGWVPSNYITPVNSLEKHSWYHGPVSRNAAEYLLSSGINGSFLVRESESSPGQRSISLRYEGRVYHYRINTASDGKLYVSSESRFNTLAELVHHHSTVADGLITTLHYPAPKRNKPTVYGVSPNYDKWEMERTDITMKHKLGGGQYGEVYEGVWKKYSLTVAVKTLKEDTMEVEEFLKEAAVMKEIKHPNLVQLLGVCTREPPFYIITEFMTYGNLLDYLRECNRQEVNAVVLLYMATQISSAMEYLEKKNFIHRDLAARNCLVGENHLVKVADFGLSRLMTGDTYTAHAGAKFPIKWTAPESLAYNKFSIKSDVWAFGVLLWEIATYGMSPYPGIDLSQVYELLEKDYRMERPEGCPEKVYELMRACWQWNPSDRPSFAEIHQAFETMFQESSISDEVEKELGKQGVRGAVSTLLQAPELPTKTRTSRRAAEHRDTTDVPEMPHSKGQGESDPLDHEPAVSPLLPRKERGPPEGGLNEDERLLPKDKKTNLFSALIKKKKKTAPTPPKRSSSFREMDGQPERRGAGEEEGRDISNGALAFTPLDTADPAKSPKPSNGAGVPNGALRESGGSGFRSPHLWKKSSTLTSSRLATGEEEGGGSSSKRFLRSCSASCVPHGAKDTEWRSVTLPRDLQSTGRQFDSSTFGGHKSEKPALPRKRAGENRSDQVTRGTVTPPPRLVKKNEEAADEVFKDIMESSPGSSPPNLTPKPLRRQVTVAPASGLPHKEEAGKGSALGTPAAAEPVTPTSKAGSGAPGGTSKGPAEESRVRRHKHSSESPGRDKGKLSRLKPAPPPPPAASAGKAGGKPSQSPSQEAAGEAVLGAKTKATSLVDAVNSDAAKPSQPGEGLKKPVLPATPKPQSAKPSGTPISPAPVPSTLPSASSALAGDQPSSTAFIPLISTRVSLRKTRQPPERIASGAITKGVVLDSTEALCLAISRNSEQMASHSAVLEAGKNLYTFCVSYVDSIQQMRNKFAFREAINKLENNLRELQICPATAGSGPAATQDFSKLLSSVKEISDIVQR

[31] = tested on: RXF 393; assay: Antiproliferative activity against human RXF 393 cells assessed as total growth inhibition; format: functional; how it was run: as §3
[32] = tested on: PC-3; assay: Cytotoxicity against human PC-3 cells; format: functional; how it was run: as §2
[33] = tested on: MDA-MB-468; assay: Cytotoxicity against human MDA-MB-468 cells; format: functional; conditions: read-out: LC50 (the source's name); how it was run: as §2
[34] = tested on: HOP-92; assay: Cytotoxicity against human HOP-92 cells; format: functional; how it was run: as §2
[35] = tested on: NCI/ADR-RES; assay: Antiproliferative activity against human NCI/ADR-RES cells assessed as reduction in cell growth; format: functional; how it was run: as §3
[36] = tested on: SK-MEL-5; assay: Antiproliferative activity against human SK-MEL-5 cells assessed as total growth inhibition; format: functional; how it was run: as §3
[37] = tested on: Panel prostate (Carcinoma cell lines); assay: Antiproliferative activity against human Panel prostate (2 Carcinoma cell lines) assessed as reduction in mean cell growth; format: functional; how it was run: as §3
[38] = tested on: SNB-75; assay: Antiproliferative activity against human SNB-75 cells assessed as total growth inhibition; format: functional; how it was run: as §3
[39] = tested on: MDA-MB-468; assay: Antiproliferative activity against human MDA-MB-468 cells assessed as total growth inhibition; format: functional; how it was run: as §3
[40] = tested on: PC-3; assay: Antiproliferative activity against human PC-3 cells assessed as total growth inhibition; format: functional; how it was run: as §3
[41] = tested on: HCC 2998; assay: Antiproliferative activity against human HCC 2998 cells assessed as inhibition of cell growth at 10 uM; format: functional; how it was run: as §1
[42] = tested on: K562; assay: Cytotoxicity against human k562 cells; format: functional; conditions: read-out: LC50 (the source's name); how it was run: as §2
[43] = tested on: K562; assay: Antiproliferative activity against human K562 cells assessed as total growth inhibition; format: functional; how it was run: as §3
[44] = target: T1, RAF proto-oncogene serine/threonine-protein kinase; assay: Inhibition of RAF1 (unknown origin) at 10 uM using […] as substrate incubated for 40 mins in presence of [gamma33P]ATP by scintillation counting based hotspot kinase assay relative to control
[45] = tested on: Panel leukemia (Carcinoma cell lines); assay: Antiproliferative activity against human Panel leukemia (5 Carcinoma cell lines) assessed as reduction in mean cell growth; format: functional; how it was run: as §3
[46] = tested on: K562; assay: Antiproliferative activity against human K562 cells assessed as reduction in cell growth; format: functional; how it was run: as §3
[47] = tested on: PC-3; assay: Antiproliferative activity against human PC-3 cells assessed as reduction in cell growth; format: functional; how it was run: as §3
[48] = target: Mitogen-activated protein kinase 14 (Homo sapiens) (UniProt Q16539); assay: Inhibition of MAPK14 (p38 alpha) (unknown origin) at 10 uM using […] as substrate incubated for 40 mins in presence of [gamma33P]ATP by scintillation counting based hotspot kinase assay relative to control
Chain of Mitogen-activated protein kinase 14 (Homo sapiens) (Q16539 whole entry): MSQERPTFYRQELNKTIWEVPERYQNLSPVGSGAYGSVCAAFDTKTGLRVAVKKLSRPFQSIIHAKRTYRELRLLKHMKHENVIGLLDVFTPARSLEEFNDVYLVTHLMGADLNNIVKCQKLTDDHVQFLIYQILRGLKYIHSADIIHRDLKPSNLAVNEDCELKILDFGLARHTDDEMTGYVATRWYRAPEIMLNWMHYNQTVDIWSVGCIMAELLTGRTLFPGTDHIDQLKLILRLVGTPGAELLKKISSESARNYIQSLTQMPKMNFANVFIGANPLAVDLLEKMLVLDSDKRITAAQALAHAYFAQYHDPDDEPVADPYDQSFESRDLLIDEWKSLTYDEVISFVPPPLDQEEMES

[49] = tested on: SK-MEL-5; assay: Antiproliferative activity against human SK-MEL-5 cells assessed as reduction in cell growth; format: functional; how it was run: as §3
[50] = organism: Homo sapiens; assay: Inhibition of ABL […] mutant (unknown origin) at 10 uM using […] as substrate incubated for 40 mins in presence of [gamma33P]ATP by scintillation counting based hotspot kinase assay relative to control
[51] = tested on: COLO 205; assay: Cytotoxicity against human COLO 205 cells; format: functional; how it was run: as §2
[52] = tested on: Panel ovarian (Carcinoma cell lines); assay: Antiproliferative activity against human Panel ovarian (7 Carcinoma cell lines) assessed as reduction in mean cell growth; format: functional; how it was run: as §3
[53] = tested on: SNB-75; assay: Cytotoxicity against human SNB-75 cells; format: functional; conditions: read-out: LC50 (the source's name); how it was run: as §2

`COc1cccc(-c2nn(-c3ccccc3)cc2-c2ccnc(NCCCNC(=O)Nc3ccc(Cl)c(Cl)c3)c2)c1` gave an inhibition at 10 µM [1] of 145%, a CC50 [2] of 29.1 µM and a GI50 [3] of 2.44 µM. For the same compound, the inhibition [4] was 56.9%, the GI50 [5] was 2.4 µM and the TGI [6] was 7.68 µM. The inhibition at 10 µM [7] was 192%, the GI50 [8] was 2.52 µM and the GI50 [9] was 2.69 µM. For the same compound, the LC50 [10] was 23 µM, the LC50 [11] was 86.9 µM and the inhibition [12] was 3.38%. It also gave an inhibition [13] of 90.4%, a GI50 [14] of 1.8 µM and an LC50 [15] of 6.3 µM. The GI50 [16] was 1.92 µM, the GI50 [17] was 3.51 µM and the IC50 [18] was 1.5 µM. The GI50 [19] was 2.32 µM, the TGI [20] was 6.66 µM and the GI50 [21] was 1.89 µM. It also gave an IC50 [22] of 0.77 µM, an Activity [23] of 104.1% and a GI50 [24] of 1.87 µM. The GI50 [25] was 3.14 µM, the Activity [26] was 50% and the TGI [27] was 5.39 µM. The TGI [28] was 3.82 µM, the GI50 [29] was 2.93 µM and the inhibition [30] was 7.7%. For the same compound, the TGI [31] was 4.87 µM, the LC50 [32] was 100 µM and the CC50 [33] was 9.82 µM. It also gave an LC50 [34] of 71 µM, a GI50 [35] of 2.19 µM and a TGI [36] of 3.32 µM. It also gave a GI50 [37] of 4.71 µM, a TGI [38] of 19.2 µM and a TGI [39] of 4.34 µM. The TGI [40] was 22.4 µM, the inhibition at 10 µM [41] was 162% and the CC50 [42] was 100 µM. It also gave a TGI [43] of 5.85 µM, an inhibition [44] of 87.7% and a GI50 [45] of 2.31 µM. For the same compound, the GI50 [46] was 2.38 µM, the GI50 [47] was 3.96 µM and the inhibition [48] was 45.8%. The GI50 [49] was 1.75 µM, the inhibition [50] was 6.38% and the LC50 (lethal concentration 50%) [51] was 7.8 µM. It also gave a GI50 [52] of 3.74 µM and a CC50 [53] of 100 µM.
